Reference: BindingDB's records for doi:10.1016/j.bmcl.2013.07.029 (Vanderbilt University Medical Center, 2013)
pIC50: −log10 of the molar value.

Target: Metabotropic glutamate receptor 1 (Homo sapiens, UniProt Q13255)
Experiment: Negative allosteric modulation of human mGlu1 receptor expressed in HEK293A TREx cells assessed as calcium flux after 45 mins
In short: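 HEK293A TREx cells stably expressing human mGlu1 were induced overnight with 50 ng/mL tetracycline at 37 °C. Ten-point 1:3 compound series were added for 2.3 min, then an EC20 of glutamate, then an EC80 of glutamate 1.9 min later. Ca2+ flux was read for 1.7 min. Values are the average of n ≥ 3.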

Chain of Metabotropic glutamate receptor 1 (Q13255 whole entry): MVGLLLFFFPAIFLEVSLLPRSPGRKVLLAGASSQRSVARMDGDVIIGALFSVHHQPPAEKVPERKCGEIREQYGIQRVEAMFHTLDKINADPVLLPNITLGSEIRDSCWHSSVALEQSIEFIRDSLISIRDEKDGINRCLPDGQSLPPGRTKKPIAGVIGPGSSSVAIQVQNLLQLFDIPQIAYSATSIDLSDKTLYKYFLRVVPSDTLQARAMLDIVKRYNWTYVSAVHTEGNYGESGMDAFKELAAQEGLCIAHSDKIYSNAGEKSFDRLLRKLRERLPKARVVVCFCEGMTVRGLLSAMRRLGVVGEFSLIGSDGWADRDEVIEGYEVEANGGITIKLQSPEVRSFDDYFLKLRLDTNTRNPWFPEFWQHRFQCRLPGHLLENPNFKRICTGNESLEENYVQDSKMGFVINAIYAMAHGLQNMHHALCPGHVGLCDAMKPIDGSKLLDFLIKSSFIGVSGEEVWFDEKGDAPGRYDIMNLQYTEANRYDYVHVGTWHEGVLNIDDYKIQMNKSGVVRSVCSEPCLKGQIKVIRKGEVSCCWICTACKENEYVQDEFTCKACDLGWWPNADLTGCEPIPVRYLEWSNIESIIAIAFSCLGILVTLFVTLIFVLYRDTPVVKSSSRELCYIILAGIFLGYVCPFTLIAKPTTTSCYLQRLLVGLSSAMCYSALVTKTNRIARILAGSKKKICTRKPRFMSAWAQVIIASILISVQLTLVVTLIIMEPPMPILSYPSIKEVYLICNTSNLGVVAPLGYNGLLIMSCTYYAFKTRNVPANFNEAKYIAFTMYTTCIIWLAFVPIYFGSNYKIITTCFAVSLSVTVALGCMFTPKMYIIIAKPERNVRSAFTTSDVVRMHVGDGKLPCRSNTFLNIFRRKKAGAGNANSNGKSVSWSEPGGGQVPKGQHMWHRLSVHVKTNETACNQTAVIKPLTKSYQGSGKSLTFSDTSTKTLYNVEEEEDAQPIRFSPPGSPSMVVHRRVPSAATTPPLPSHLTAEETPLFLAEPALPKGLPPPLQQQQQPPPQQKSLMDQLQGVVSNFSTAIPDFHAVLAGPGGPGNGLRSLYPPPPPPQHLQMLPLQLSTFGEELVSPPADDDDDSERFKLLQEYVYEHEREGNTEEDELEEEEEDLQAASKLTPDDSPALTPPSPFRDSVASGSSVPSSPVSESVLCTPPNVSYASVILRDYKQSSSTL

pIC50	SMILES
< 4.50	CC(C)(C)CC(=O)N1C[C@@H]2CN(c3ccccn3)C[C@@H]2C1
< 4.50	CC(C)(C)C(=O)N1C[C@@H]2CN(c3ccccn3)C[C@@H]2C1
